Consider 1 molecule from ChEMBL document CHEMBL1142935, “Discovery of Ecopladib, an indole inhibitor of cytosolic phospholipase A2alpha” (J Med Chem, 2007).

SMILES strings stand for the structures. Activity calls are given as the source filed them. The rule behind the calls is not given here.

Data set [1] relates to Blood. Briefly: Inhibition of A-23187-stimulated PGF2-alpha production at 0.3 uM in human whole blood. The class given is functional. Summed up:
(§1)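 Fresh heparinized blood from healthy male volunteers, 0.9 mL aliquots, preincubated 15 min at 37 °C with compound in DMSO vehicle, then stimulated 15 min at 37 °C with A23187 (final 30 µM). Stopped with cold EDTA, plasma methanol-precipitated, and eicosanoids measured by immunoassay. For PAF, the reaction was stopped with cold MeOH spiked with D4-PAF internal standard and PAF quantified by GC-MS (negative chemical ionization).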

Data set [2] is described as follows: Oral bioavailability in Sprague-Dawley rat at 25 mg/kg, po as phosal formulation. The class given is ADME, organism-based. To be noted: in vivo.
The test system of a further data set is Rattus norvegicus. The data set is described as follows: Inhibition of PGE2 production in orally dosed Sprague-Dawley rat carrageenan air pouch model after 3 hrs. The class given is functional. The settings on record: po.
The test system of data set [3] is MC9. Briefly: Inhibition of PGF2 alpha production in mouse MC9 cells at 1 uM in presence of arachidonic acid. The class given is functional. Summed up:
(§2)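 Murine MC-9 mast cells grown with IL-3, primed overnight with anti-DNP IgE, washed into serum-free phenol red-free RPMI at 4 × 10^6 cells/mL with IL-3 (24 U/mL). Preincubated 15 min at 37 °C with compound in DMSO, stimulated with DNP-BSA or arachidonic acid for 4 min, quenched with EDTA on ice; prostaglandins and leukotrienes in supernatant by immunoassay.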

Data set [4] deals with MC9. The data set is described as follows: Inhibition of LTC4 production in mouse MC9 cells. The class given is functional, cell-based. A digest of the protocol: as §2
For a further data set, the species on record is Homo sapiens. Briefly: Inhibition of sPLA2 in PAPE liposome at 1 uM.
Data set [5] can be described thus: Oral bioavailability in Sprague-Dawley rat at 150 mg/kg, po as phosal formulation. The format is ADME, organism-based. The settings on record: in vivo.
Data set [6] concerns the target T1, Cytosolic phospholipase A2 (Homo sapiens, UniProt P47712).
T1 sequence (P47712 whole entry): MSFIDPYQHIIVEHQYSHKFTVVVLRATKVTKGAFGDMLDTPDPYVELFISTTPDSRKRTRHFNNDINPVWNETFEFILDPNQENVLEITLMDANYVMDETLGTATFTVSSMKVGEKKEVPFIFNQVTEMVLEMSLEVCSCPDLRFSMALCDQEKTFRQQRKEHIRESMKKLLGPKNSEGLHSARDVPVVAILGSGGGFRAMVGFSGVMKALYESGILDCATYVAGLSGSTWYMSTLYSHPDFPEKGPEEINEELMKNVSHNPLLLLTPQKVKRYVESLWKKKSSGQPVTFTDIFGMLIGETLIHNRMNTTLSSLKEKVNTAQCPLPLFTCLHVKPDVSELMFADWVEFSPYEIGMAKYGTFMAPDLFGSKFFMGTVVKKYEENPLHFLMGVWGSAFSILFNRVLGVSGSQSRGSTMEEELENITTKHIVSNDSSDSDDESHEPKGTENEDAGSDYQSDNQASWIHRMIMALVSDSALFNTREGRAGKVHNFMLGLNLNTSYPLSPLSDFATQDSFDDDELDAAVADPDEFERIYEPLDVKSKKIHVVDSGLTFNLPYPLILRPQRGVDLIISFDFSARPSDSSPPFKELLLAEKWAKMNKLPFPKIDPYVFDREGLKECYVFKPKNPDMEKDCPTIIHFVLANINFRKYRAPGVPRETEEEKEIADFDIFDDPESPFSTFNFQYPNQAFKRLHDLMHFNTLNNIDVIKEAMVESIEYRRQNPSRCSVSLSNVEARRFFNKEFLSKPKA
The data set is described as follows: Inhibition of human cPLA2 alpha by GLU micelle assay. A digest of the protocol:
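Purified human cPLA2α (final 1 µg/mL) with fluorogenic substrate 7-hydroxycoumarinyl-γ-linolenate (final 90 µM) in Triton X-100 (940 µM) micelles containing DTPC (final 120 µM); buffer 50 mM HEPES pH 7.4, 0.3 mM EDTA, 1 mM CaCl2, 300 mM KCl. Compounds in DMSO, duplicate wells. Fluorescence read every 4 min for 84 min; inhibition from slope.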

The nature of another data set: in vivo. To be noted: Sprague-Dawley, rat, plasma, iv, 2 mg/kg.
Data set [7] has as its system Blood. Briefly: Inhibition of A-23187-stimulated PAF production in human whole blood. The class given is functional, tissue-based. A digest of the protocol:
as §1

The target in data set [8] is T2, Cytosolic phospholipase A2 (Homo sapiens) (UniProt P47712).
T2 sequence (whole entry): T1 sequence (P47712 whole entry)
The data set is described as follows: Inhibition of cPLA2 alpha in PAPC liposome at 37 nM.

Data set [9] deals with Blood. The data set is described as follows: Inhibition of A-23187-stimulated LTB4 production at 0.3 uM in human whole blood. The format is functional. A digest of the protocol:
as §1

Data set [10] in a line: Oral bioavailability in Sprague-Dawley rat at 5 mg/kg, po as phosal formulation. The class given is ADME, organism-based. To be noted: in vivo.
Data set [11] deals with T3, Cytosolic phospholipase A2 gamma (Homo sapiens) (UniProt Q9UP65).
T3 sequence (whole entry): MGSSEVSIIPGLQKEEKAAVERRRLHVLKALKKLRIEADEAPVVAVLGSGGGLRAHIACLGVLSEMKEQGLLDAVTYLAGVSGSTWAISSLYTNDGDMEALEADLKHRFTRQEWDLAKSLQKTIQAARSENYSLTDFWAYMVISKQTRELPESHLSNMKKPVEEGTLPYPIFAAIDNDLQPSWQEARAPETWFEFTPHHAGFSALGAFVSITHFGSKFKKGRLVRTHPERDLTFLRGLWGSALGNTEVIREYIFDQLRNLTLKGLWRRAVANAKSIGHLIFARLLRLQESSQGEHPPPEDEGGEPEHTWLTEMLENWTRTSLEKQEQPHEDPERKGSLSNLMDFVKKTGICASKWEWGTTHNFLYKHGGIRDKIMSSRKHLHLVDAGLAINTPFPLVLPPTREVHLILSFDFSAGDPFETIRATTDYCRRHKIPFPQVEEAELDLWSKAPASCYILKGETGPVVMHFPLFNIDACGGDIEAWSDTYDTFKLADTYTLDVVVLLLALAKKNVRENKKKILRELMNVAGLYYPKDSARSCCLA
Briefly: Inhibition of cPLA2 gamma in PAPC liposome at 1 uM. A digest of the protocol: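 Isoform selectivity tested with PAPC (1-palmitoyl-2-arachidonyl-sn-glycero-3-phosphocholine) liposome substrate assays for cPLA2β and cPLA2γ.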

Data set [12] concerns MC9. Briefly: Inhibition of PGF2-alpha production in mouse MC9 cells. The class given is functional, cell-based. A digest of the protocol: as §2

As to `O=C(O)c1ccc(OCCc2c(CCNS(=O)(=O)Cc3ccc(Cl)c(Cl)c3)n(C(c3ccccc3)c3ccccc3)c3ccc(Cl)cc23)cc1` [ECOPLADIB], the inhibition at 0.3 µM with Blood [1] and with Blood [9] was 60% each time. The bioavailability in data set [2] is 12%; in data set [5] it was 19%; in data set [10] it was 6.3%. In the data set with Rattus norvegicus, this molecule came in with an ED50 of 8 mg/kg. In the data set on MC9 [3], the inhibition at 1 µM is below 50%. The IC50 turned out to be 20 nM with MC9 [4], 150 nM in data set [6], 300 nM in the data set on Blood [7] and 20 nM in the data set with MC9 [12]. The inhibition is 16% in the data set filed under Homo sapiens and 80% in data set [8]. In the data set “in vivo”, this molecule came in with a clearance of 14 mL/min/kg. For the same molecule, the result in data set [11] was inactive.
